# Measured values reported in PMC11378026 (RSC Advances, 2024).
# Where two headings read alike, the source gives them in different places.
# Assays:
# breast cancer cells = conditions: cited from earlier work
# [1] = tested on: breast epithelial (MCF10A) cell line; assay: MTT cytotoxicity assay on MCF10A cells; format: cell-based; conditions: Homo sapiens, MCF-10A, read-out: IC50 (μg mL^−1) ± SD against MCF-10A
# Summary of the method: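 Mycoplasma-free MCF-10A cells, run in triplicate, were exposed to increasing doses of test compound, with 5-fluorouracil as positive control. MTT was added for 4 h, formazan was dissolved in DMSO, and absorbance was read at 570 and 630 nm. Viability = (A − A0)/(ANC − A0), using mean absorbances of treated, blank and cells-only wells. IC50 was derived from viability.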
# [2] = tested on: breast cancer (MCF-7) cell line; assay: MTT cytotoxicity assay on MCF-7 cells; format: cell-based, human
smiles,measurement,setting,value
N.N.O=C([O-])C1(C(=O)[O-])CCC1.[Pt+2] [Carboplatin],IC50,breast cancer cells; ref S2,73.5 µM
N.N.[Cl][Pt][Cl] [Cisplatin],IC50,breast cancer cells; ref S1,12.2 µM
"O=c1[nH]cc(F)c(=O)[nH]1 [5-FU, 5-fluorouracil, reference compound]",IC50,[1],41 ± 1.89 µg/mL
same,IC50,"[2]; Homo sapiens, MCF7, read-out: IC50 (μg mL^−1) ± SD against MCF-7",28.3 ± 1.89 µg/mL
same,Selectivity index (SI),[2]; cancer MCF-7 cells over healthy MCF10A cells,1.45
O=C1[O][Pt]2([NH][C@@H]3CCCC[C@H]3[NH]2)[O]C1=O [Oxaliplatin],IC50,breast cancer cells; ref S2,21.9 µM
